Experimental data published in ChEMBL document CHEMBL1128444 (J Med Chem, 1995).

What was measured:
[1] = biological target: T1, Norepinephrine transporter (Rattus norvegicus, UniProt Q9WTR4); experiment: Binding affinity at the Norepinephrine transporter in rat frontal cortex by inhibition of 0.5 nM [3H]nisoxetine binding; format: tissue-based
[2] = biological target: T2, Sodium-dependent dopamine transporter (Rattus norvegicus, UniProt P23977); experiment: Binding affinity at the Dopamine transporter in rat striata by inhibition of 0.5 nM [3H]WIN-35428 binding
[3] = biological target: Monoamine transporters; serotonin & dopamine (Rattus norvegicus) (UniProt P31652+P23977); experiment: Ratio of IC50 value against Serotonin transporter to that of dopamine transporter; format: protein assay
[4] = biological target: Sodium-dependent serotonin transporter (Rattus norvegicus, UniProt P31652); experiment: Binding affinity at the Serotonin transporter in rat midbrain by inhibition of 0.5 nM [3H]-paroxetine binding; format: tissue-based
[5] = biological target: Monoamine transporters; Norepininephrine & dopamine (Rattus norvegicus) (UniProt P23977+Q9WTR4); experiment: Ratio of IC50 value against NE to that of DA transporters; format: protein assay
Procedure, shortened: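 Competition binding against 0.5 nM [3H]WIN 35,428 (DA transporter) or 0.5 nM [3H]nisoxetine (NE transporter). The IC50 is the mean ± standard error of three or four experiments, each run in triplicate. Selectivity ratios are NE/DA or 5-HT/DA quotients of the IC50 values.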

[6] = biological target: T1, Norepinephrine transporter; experiment: Inhibition of [3H]NE uptake by rat frontal cortex Norepinephrine transporter; format: tissue-based
Procedure, shortened: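 Rat frontal cortex synaptosomes were used at 10 mg/mL tissue with 5 nM final [3H]norepinephrine and 10 μM pargyline in Krebs phosphate buffer, pH 7.4. Incubation was 3 min at 30 °C, followed by filtration and scintillation counting. Nonspecific uptake was defined with 1 μM desipramine. Three or four experiments were run in triplicate, and Ki was derived by Cheng–Prusoff.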

[7] = biological target: T2, Sodium-dependent dopamine transporter; experiment: Inhibition of [3H]DA uptake by rat striatal dopamine transporter
Procedure, shortened: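 Rat striatal crude synaptosomes were prepared from male Sprague–Dawley rats by 0.32 M sucrose homogenisation and centrifugation at 800g then 2000g. Each tube held 1.5 mg tissue, 0.5 nM [3H]dopamine and 10 μM pargyline in Krebs phosphate buffer, pH 7.4, with dextrose and ascorbate. Incubation was 3 min at 30 °C, followed by filtration and scintillation counting. Nonspecific uptake was defined with 1 μM mazindol. Three or four experiments were run in triplicate, and Ki was derived by Cheng–Prusoff.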

Sodium-dependent serotonin transporter, sequence (P31652 whole entry): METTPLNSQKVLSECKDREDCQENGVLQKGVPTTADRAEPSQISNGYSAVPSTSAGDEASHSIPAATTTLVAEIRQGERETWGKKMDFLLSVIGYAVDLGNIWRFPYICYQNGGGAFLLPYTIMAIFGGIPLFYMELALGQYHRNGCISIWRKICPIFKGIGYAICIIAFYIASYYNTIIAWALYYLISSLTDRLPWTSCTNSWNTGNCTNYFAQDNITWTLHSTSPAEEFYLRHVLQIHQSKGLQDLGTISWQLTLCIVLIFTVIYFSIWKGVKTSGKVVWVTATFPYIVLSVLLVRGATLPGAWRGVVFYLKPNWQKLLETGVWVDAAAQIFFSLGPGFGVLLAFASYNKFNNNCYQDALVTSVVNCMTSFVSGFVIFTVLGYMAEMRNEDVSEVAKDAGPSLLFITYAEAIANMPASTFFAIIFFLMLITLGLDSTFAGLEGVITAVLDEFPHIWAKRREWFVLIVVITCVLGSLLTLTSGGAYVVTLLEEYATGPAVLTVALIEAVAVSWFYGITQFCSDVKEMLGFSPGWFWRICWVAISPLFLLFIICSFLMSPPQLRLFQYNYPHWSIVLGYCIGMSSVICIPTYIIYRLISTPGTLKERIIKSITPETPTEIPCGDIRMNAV
T1 sequence (Q9WTR4 whole entry): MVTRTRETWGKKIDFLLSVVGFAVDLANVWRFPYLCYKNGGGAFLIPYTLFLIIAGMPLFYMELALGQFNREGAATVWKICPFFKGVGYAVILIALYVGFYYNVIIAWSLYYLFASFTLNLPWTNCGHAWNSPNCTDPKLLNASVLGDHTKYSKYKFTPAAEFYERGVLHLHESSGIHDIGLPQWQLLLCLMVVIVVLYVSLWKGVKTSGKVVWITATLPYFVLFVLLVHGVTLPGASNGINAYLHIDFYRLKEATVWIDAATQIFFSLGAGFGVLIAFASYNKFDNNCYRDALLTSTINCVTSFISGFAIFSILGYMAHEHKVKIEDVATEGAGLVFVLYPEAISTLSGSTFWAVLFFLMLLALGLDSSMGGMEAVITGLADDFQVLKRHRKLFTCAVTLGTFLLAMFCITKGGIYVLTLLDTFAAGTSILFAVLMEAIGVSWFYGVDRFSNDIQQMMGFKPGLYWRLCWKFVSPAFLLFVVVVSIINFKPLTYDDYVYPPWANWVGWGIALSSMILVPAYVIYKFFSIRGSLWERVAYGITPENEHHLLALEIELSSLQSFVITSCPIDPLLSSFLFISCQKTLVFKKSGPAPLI
T2 sequence (P23977 whole entry): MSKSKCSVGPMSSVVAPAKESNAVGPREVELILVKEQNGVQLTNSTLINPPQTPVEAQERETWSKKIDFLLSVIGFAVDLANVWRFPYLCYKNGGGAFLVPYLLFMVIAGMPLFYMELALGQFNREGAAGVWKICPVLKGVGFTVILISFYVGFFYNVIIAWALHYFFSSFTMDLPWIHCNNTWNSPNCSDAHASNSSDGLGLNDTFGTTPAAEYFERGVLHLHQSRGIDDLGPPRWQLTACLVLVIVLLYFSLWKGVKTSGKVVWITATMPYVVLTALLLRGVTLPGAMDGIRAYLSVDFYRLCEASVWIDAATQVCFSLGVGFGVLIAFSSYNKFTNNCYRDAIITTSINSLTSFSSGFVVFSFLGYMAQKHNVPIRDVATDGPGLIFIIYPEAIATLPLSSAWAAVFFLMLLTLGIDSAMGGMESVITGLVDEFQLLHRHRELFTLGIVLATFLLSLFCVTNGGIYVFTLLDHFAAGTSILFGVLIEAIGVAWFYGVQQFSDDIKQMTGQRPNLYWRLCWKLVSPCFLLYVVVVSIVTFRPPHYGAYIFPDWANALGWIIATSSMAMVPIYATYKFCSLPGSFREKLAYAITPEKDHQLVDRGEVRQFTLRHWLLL
Monoamine transporters; serotonin & dopamine (Rattus norvegicus), sequence (P23977 whole entry, looked up): as the sequence (P23977 whole entry) above
Monoamine transporters; serotonin & dopamine (Rattus norvegicus), sequence (P31652 whole entry, looked up): as the sequence (P31652 whole entry) above

Row | SMILES | IC50 [1] | IC50 [2] | Ratio [3] | IC50 [4] | Ratio [5] | Ki [6] | Ki [7]
1 | CON(C)C(=O)C1C(OC(=O)c2ccccc2)CC2CCC1N2C (centres undefined) | 3940 nM | 60 nM | 469 | 28200 nM | 66 | – | –
2 | CN1C2CCC1C(C(=O)N1CCC1)C(c1ccc(Cl)cc1)C2 (centres undefined) | 990 nM | 6.57 nM | 124 | 814 nM | 151 | – | –
3 | CON(C)C(=O)C1C(c2ccc(Cl)cc2)CC2CCC1N2C (centres undefined) | 549 nM | 0.85 nM | 852 | 724 nM | 646 | – | –
4 | CNC(=O)C1C(c2ccc(Cl)cc2)CC2CCC1N2C (centres undefined) | 1580 nM | 12.4 nM | 106 | 1310 nM | 128 | – | –
5 | Cc1ccc(C2CC3CCC(C2C(=O)OC2CCC2)N3C)cc1 (centres undefined) | 4740 nM | 3.74 nM | 540 | 2020 nM | 1270 | – | –
6 | CN1C2CCC1C(C(=O)OCCCc1ccccc1)C(OC(=O)c1ccccc1)C2 (centres undefined) | 4890 nM | 147 nM | 2.5 | 374 nM | 33 | – | –
7 | COC(=O)C1C(c2ccc(Br)cc2)CC2CCC1N2C (centres undefined) | – | 1.69 nM | 6 | 10.6 nM | 22 | – | –
8 | CN1C2CCC1C(C(=O)N1CCCO1)C(c1ccc(Cl)cc1)C2 (centres undefined) | 1080 nM | 1.47 nM | 1680 | 2470 nM | 736 | – | –
9 | CCCOC(=O)C1C(OC(=O)c2ccccc2)CC2CCC1N2C (centres undefined) | 6120 nM | 196 nM | 23 | 4520 nM | 31 | – | –
10 | Cc1ccc(C2CC3CCC(C2C(=O)Oc2ccc(Cl)cc2)N3C)cc1 (centres undefined) | 9520 nM | 117 nM | 366 | 42800 nM | 81 | – | –
11 | CN(C(=O)C1C(c2ccc(Cl)cc2)CC2CCC1N2C)c1ccccc1 (centres undefined) | 2200 nM | 45.5 nM | 519 | 23600 nM | 48 | – | –
12 | Cc1ccc(C2CC3CCC(C2C(=O)OC2CC2)N3C)cc1 (centres undefined) | 644 nM | 1.68 nM | 634 | – | 383 | – | –
13 | Cc1ccc(C2CC3CCC(C2C(=O)N2CCOCC2)N3C)cc1 (centres undefined) | 23600 nM | 11.7 nM | > 8550 | > 100000 nM | 2020 | – | –
14 | CN1C2CCC1C(C(=O)Oc1ccccc1)C(OC(=O)c1ccccc1)C2 (centres undefined) | 31000 nM | 112 nM | 301 | 33700 nM | 277 | – | –
15 | COC(=O)C1C(c2ccc(N)c(I)c2)CC2CCC1N2C (centres undefined) | 1330 nM | 1.35 nM | 89 | 120 nM | 984 | – | –
16 | CN1[C@H]2CC[C@@H]1[C@@H](C(=O)N1CCCC1)[C@@H](c1ccc(I)cc1)C2 | 991 nM | 0.37 nM | 4670 | 1730 nM | 2680 | – | –
17 | CC(C)OC(=O)C1C(OC(=O)c2ccccc2)CC2CCC1N2C (centres undefined) | 30300 nM | – | – | 25200 nM | – | – | –
18 | COC(=O)C1C(c2ccc(Cl)c(C)c2)CC2CCC1N2C (centres undefined) | 36.2 nM | 0.81 nM | 13 | 10.5 nM | 45 | – | –
19 | COC(=O)C1C(c2ccc(Cl)c(Cl)c2)CC2CCC1N2C (centres undefined) | 18 nM | 0.79 nM | 4 | 3.13 nM | – | – | –
20 | Cc1ccc(C2CC3CCC(C2C(=O)OC2CCCC2)N3C)cc1 (centres undefined) | 2630 nM | 17.8 nM | 27 | 485 nM | 148 | – | –
21 | CN1C2CCC1C(C(=O)Oc1ccc(I)cc1)C(c1ccc(Cl)cc1)C2 (centres undefined) | 968 nM | 32.6 nM | 38 | 1230 nM | 30 | – | –
22 | CN1C2CCC1C(C(=O)N1CCCO1)C(c1ccc(I)cc1)C2 (centres undefined) | 357 nM | 0.75 nM | 173 | 130 nM | 476 | – | –
23 | CCN(CC)C(=O)C1C(c2ccc(Cl)cc2)CC2CCC1N2C (centres undefined) | 5530 nM | 5.48 nM | 1730 | 9430 nM | 1010 | – | –
24 | CN(C)C(=O)C1C(OC(=O)c2ccccc2)CC2CCC1N2C (centres undefined) | 7330 nM | 127 nM | 1130 | 144000 nM | 58 | – | –
25 | COC(=O)[C@@H]1C2CC[C@H](C[C@@H]1c1ccccc1)N2C | – | – | – | – | – | 37.2 nM | 49.8 nM

Row | SMILES | IC50 [1] | IC50 [2] | Ratio [3] | IC50 [4] | Ratio [5] | Ki [6] | Ki [7]
26 | CCC(CC)OC(=O)C1C(c2ccc(C)cc2)CC2CCC1N2C (centres undefined) | 3440 nM | 19.1 nM | 236 | – | 180 | – | –
27 | Cc1ccc(OC(=O)C2C(c3ccc(C)cc3)CC3CCC2N3C)cc1 (centres undefined) | 4100 nM | 81.2 nM | 197 | 16000 nM | 50 | – | –
28 | CN1C2CCC1C(C(=O)N1CCCCC1)C(c1ccc(Cl)cc1)C2 (centres undefined) | 1750 nM | 6.95 nM | 499 | 3470 nM | 252 | – | –
29 | CN1C2CCC1C(C(=O)Oc1ccc(Cl)cc1)C(c1ccc(Cl)cc1)C2 (centres undefined) | 4880 nM | 55 nM | 308 | 16900 nM | 89 | – | –
30 | CN1C2CCC1C(C(=O)N1CCOCC1)C(c1ccc(Cl)cc1)C2 (centres undefined) | 8550 nM | 2.9 nM | 30600 | 88800 nM | 2950 | – | –
31 | CN1[C@H]2CC[C@@H]1[C@@H](C(=O)N1CCCC1)[C@@H](c1ccc(Cl)cc1)C2 | 3950 nM | 1.38 nM | 8980 | 12400 nM | 2860 | – | –
32 | COc1ccc(OC(=O)C2C(c3ccc(Cl)cc3)CC3CCC2N3C)cc1 (centres undefined) | 1520 nM | 71 nM | 277 | 19700 nM | 21 | – | –
33 | CCN(CC)C(=O)C1C(c2ccc(C)cc2)CC2CCC1N2C (centres undefined) | 6220 nM | 24.7 nM | 1370 | 33900 nM | 252 | – | –
34 | COC(=O)C1C(c2ccc(C)cc2)CC2CCC1N2C (centres undefined) | 60 nM | 1.71 nM | – | – | – | 8.42 nM | 7.02 nM
35 | CON(C)C(=O)C1C(c2ccc(C)cc2)CC2CCC1N2C (centres undefined) | 442 nM | 2.55 nM | 1330 | 3400 nM | 173 | – | –
36 | CN1C2CCC1C(C(=O)OCc1ccccc1)C(OC(=O)c1ccccc1)C2 (centres undefined) | 20800 nM | 257 nM | 1.2 | 302 nM | 81 | – | –
37 | CN(C)C(=O)C1C(c2ccc(Cl)cc2)CC2CCC1N2C (centres undefined) | 942 nM | 1.38 nM | 782 | 1080 nM | 683 | – | –
38 | CONC(=O)C1C(c2ccc(Cl)cc2)CC2CCC1N2C (centres undefined) | 9910 nM | 10.7 nM | 4080 | 43700 nM | 826 | – | –
39 | CCOC(=O)C1C(OC(=O)c2ccccc2)CC2CCC1N2C (centres undefined) | 10000 nM | 195 nM | 30 | 5800 nM | 51 | – | –
40 | Cc1ccc(OC(=O)C2C(c3ccc(Cl)cc3)CC3CCC2N3C)cc1 (centres undefined) | 1280 nM | 27.4 nM | 44 | – | 45 | – | –
41 | Cc1ccccc1OC(=O)C1C(c2ccc(Cl)cc2)CC2CCC1N2C (centres undefined) | 4780 nM | 3.91 nM | 965 | – | 1220 | – | –
42 | Cc1ccc(C2CC3CCC(C2C(=O)Oc2cccc(C)c2)N3C)cc1 (centres undefined) | 2140 nM | 8.19 nM | 639 | – | 261 | – | –
43 | CC(C)OC(=O)C1C(c2ccccc2)CC2CCC1N2C (centres undefined) | 32000 nM | 85.1 nM | 272 | 23100 nM | 377 | – | –
44 | CN1C2CCC1C(C(=O)Oc1ccccc1)C(c1ccccc1)C2 (centres undefined) | 19300 nM | 76.7 nM | 1380 | 106000 nM | 251 | – | –
45 | CON(C)C(=O)C1C(c2ccc(I)cc2)CC2CCC1N2C (centres undefined) | 103 nM | 1.08 nM | 68 | 73.9 nM | 95 | – | –
46 | Cc1ccc(C2CC3CCC(C2C(=O)Oc2ccccc2C)N3C)cc1 (centres undefined) | 25700 nM | 23.2 nM | 476 | 11000 nM | 1110 | – | –
47 | CN1C2CCC1C(C(=O)OCCc1ccccc1)C(OC(=O)c1ccccc1)C2 (centres undefined) | 19900 nM | 181 nM | 3.4 | 615 nM | 110 | – | –
48 | COc1ccc(OC(=O)C2C(c3ccc(C)cc3)CC3CCC2N3C)cc1 (centres undefined) | 3150 nM | 95.6 nM | 861 | 82300 nM | 33 | – | –
49 | Cc1cccc(OC(=O)C2C(c3ccc(Cl)cc3)CC3CCC2N3C)c1 (centres undefined) | 2740 nM | 9.37 nM | 230 | – | 293 | – | –
50 | CN1C2CCC1C(C(=O)OC1CC1)C(c1ccc(Cl)cc1)C2 (centres undefined) | 235 nM | 0.96 nM | 175 | – | 245 | – | –
